From ChEMBL document CHEMBL1147738, “Potent and selective mitogen-activated protein kinase kinase (MEK) 1,2 inhibitors. 1. 4-(4-bromo-2-fluorophenylamino)-1- methylpyridin-2(1H)-ones” (J Med Chem, 2006)
Values after ≈ are worked out from the molar mass of the structure shown.

What was measured:
Rattus norvegicus [1] = assay: AUC in rat at 1 mg/kg, iv; format: ADME, organism-based, Sprague-Dawley, Plasma; parameters: dose 1 mg/kg, route intravenous; settings: in vivo
Procedure, shortened: (§1)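 Male Sprague Dawley rats (6-10 weeks), fed ad lib, dosed IV at 1 mg/kg (1 mg/mL in 10% DMSO/90% normal saline, 1 mL/kg). Tail-vein EDTA blood sampled 1, 5, 15, 30 min and 1, 2, 4, 8, 12, 24 h. Plasma analysed by LC/MS/MS after methanol protein precipitation, range 9 ng/mL to 20 µg/mL. Parameters derived by non-compartmental analysis.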

Rattus norvegicus [2] = assay: AUC in rat at 10 mg/kg, po; format: ADME, organism-based, Sprague-Dawley, Plasma; parameters: dose 10 mg/kg, route oral; settings: in vivo
Procedure, shortened: (§2)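 Male Sprague Dawley rats (6-10 weeks) were given 10 mg/kg by oral gavage (2 mg/mL in 1% CMC/0.5% Tween 80, 5 mL/kg). Tail-vein EDTA blood was drawn at 15 and 30 min and 1, 2, 4, 8, 12, 24, 48, 72 h. Plasma was quantified by LC/MS/MS after methanol precipitation. Parameters came from non-compartmental analysis.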

[3] = Half life in rat at 1 mg/kg, iv; format: ADME, organism-based; parameters: dose 1 mg/kg, route intravenous; settings: Sprague-Dawley, in vivo; procedure, shortened: as §1
HT-29 [4] = assay: Inhibition of ERK phosphorylation in HT29 tumor bearing Ncr-nu/nu mice after 12 hrs at 10 mg/kg, po; format: functional; settings: Mus musculus, HT-29, 12 h
[5] = Volume of distribution in rat; format: ADME, organism-based; settings: Sprague-Dawley, in vivo, read-out: Vdss
Procedure, shortened: (§3)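 Male Sprague Dawley rats (6-10 weeks) received IV 1 mg/kg (10% DMSO/90% saline) and PO 10 mg/kg (1% CMC/0.5% Tween 80). Serial tail-vein plasma was taken up to 24 h (IV) or 72 h (PO) and analysed by LC/MS/MS (9 ng/mL to 20 µg/mL). Parameters were calculated non-compartmentally.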

[6] = Aqueous solubility at pH 6.5; format: physicochemical
Procedure, shortened: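 Thermodynamic shake-flask method: crystalline solid (0.5 mg, crystallinity confirmed by polarizing microscopy) in 0.5 mL 10 mM potassium phosphate, pH 6.5, swirled 24 h at room temperature. Filtered aliquots were quantified by HPLC-PDA against a calibration curve.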

[7] = Clearance in rat; format: ADME, organism-based; settings: Sprague-Dawley, in vivo; procedure, shortened: as §3
HT-29 [8] = assay: Inhibition of ERK phosphorylation in HT29 tumor bearing NCr-nu/nu mice after 4 hrs at 10 mg/kg, po; format: functional; settings: Mus musculus, HT-29, 4 h
Malme-3M [9] = assay: Inhibition of basal ERK phosphorylation in Malme-3M cells; format: functional, Homo sapiens
[10] = Clearance in presence of human hepatocytes; format: ADME, cell-based, Liver, Hepatocyte
Procedure, shortened: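 Human hepatocytes (fresh or cryopreserved) diluted to 2 x 10⁶ viable cells/mL in supplemented Krebs-Henseleit buffer pH 7.3, mixed 1:1 with 2 µM compound working solution. Incubated at 37 °C, 5% CO₂, duplicates, one plate per timepoint. Quenched with labetalol internal standard and centrifuged; compound remaining measured by LC-MS/MS (ESI+, MRM).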

Malme-3M [11] = assay: Inhibition of cellular viability of Malme-3M cells; format: functional, Homo sapiens
[12] = Oral bioavailability in rat; format: ADME, organism-based; settings: Sprague-Dawley, in vivo; procedure, shortened: as §3
[13] = Half life in rat at 10 mg/kg, po; format: ADME, organism-based; parameters: dose 10 mg/kg, route oral; settings: Sprague-Dawley, in vivo; procedure, shortened: as §2
[14] = biological target: Dual specificity tyrosine-phosphorylation-regulated kinase 1A (Homo sapiens) (UniProt Q13627); assay: Inhibition of DYRK1a at 10 uM
Procedure, shortened: (§4)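 Kinase panel run at Upstate (Dundee). Each compound was tested at 10 µM against each enzyme and reported as % inhibition.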

[15] = biological target: Mitogen-activated protein kinase 14 (Homo sapiens) (UniProt Q16539); assay: Inhibition of SAPK2a/p38 at 10 uM; procedure, shortened: as §4
Chain of Mitogen-activated protein kinase 14 (Homo sapiens) (Q16539 whole entry): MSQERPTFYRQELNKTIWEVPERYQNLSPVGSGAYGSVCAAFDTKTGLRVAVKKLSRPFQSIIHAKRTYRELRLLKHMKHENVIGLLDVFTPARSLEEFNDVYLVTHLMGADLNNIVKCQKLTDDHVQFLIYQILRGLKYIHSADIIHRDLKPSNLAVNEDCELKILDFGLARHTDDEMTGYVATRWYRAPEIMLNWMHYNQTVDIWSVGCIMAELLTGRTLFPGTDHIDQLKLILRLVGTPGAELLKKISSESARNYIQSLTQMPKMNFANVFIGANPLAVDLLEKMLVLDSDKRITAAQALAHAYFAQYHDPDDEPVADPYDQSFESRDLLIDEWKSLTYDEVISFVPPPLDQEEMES

[16] = biological target: Ribosomal protein S6 kinase (P70S6K) (Homo sapiens) (UniProt Q9UBS0+P23443); assay: Inhibition of p70 S6K at 10 uM; format: protein-complex assay; procedure, shortened: as §4
[17] = biological target: Tyrosine-protein kinase Lck (Homo sapiens) (UniProt P06239); assay: Inhibition of LCK at 10 uM; procedure, shortened: as §4
Chain of Tyrosine-protein kinase Lck (Homo sapiens) (P06239 2-509 limits assumed): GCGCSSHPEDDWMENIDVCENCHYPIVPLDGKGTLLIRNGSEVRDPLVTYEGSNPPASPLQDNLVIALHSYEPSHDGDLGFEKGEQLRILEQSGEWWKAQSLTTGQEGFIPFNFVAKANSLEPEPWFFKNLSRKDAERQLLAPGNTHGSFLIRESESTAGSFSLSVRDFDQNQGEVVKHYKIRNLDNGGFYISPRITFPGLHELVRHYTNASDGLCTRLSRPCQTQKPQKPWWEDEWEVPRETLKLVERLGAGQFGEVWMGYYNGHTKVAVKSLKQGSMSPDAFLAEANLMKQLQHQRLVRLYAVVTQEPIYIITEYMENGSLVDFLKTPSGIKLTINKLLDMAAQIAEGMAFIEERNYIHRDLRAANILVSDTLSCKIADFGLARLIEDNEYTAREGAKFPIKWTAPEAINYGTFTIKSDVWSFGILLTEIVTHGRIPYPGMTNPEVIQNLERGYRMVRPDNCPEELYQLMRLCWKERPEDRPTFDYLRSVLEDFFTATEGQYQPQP

[18] = biological target: Glycogen synthase kinase-3 beta (Homo sapiens) (UniProt P49841); assay: Inhibition of GSK3b at 10 uM; procedure, shortened: as §4
Chain of Glycogen synthase kinase-3 beta (Homo sapiens) (P49841 whole entry, looked up): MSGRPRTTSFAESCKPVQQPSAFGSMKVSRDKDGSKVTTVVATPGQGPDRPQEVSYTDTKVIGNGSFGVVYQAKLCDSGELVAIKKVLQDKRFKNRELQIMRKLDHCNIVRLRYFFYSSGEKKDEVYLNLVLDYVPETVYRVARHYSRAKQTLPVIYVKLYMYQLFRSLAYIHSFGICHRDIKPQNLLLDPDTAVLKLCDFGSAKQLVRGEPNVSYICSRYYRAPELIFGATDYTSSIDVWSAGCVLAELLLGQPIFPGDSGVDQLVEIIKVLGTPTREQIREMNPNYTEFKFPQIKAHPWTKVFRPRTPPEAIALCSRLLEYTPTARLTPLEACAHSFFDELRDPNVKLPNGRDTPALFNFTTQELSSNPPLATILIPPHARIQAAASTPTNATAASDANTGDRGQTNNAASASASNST

[19] = biological target: Mitogen-activated protein kinase 8 (Homo sapiens) (UniProt P45983); assay: Inhibition of JNK/SAPK1c at 10 uM; procedure, shortened: as §4
[20] = biological target: Mitogen-activated protein kinase 11 (Homo sapiens) (UniProt Q15759); assay: Inhibition of SAPK2b/p38--beta-2 at 10 uM; procedure, shortened: as §4
Chain of Mitogen-activated protein kinase 11 (Homo sapiens) (Q15759 whole entry): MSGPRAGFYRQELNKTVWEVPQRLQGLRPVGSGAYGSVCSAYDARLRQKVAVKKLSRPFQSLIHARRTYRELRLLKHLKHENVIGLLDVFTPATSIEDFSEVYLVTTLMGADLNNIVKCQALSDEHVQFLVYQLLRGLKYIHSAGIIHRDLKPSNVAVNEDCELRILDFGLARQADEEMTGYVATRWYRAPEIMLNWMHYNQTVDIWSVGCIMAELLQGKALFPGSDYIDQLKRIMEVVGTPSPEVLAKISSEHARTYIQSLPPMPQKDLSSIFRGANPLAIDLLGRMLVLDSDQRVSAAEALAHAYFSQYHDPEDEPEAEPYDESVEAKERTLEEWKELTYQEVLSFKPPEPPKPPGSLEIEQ

[21] = biological target: Casein kinase II (Homo sapiens) (UniProt P67870+P68400+P19784); assay: Inhibition of CK2 at 10 uM; format: protein-complex assay; procedure, shortened: as §4
[22] = biological target: Mitogen-activated protein kinase 1 (Homo sapiens) (UniProt P28482); assay: Inhibition of MAPK2/ERK2 at 10 uM; procedure, shortened: as §4
[23] = biological target: T1, Lymphokine-activated killer T-cell-originated protein kinase (Homo sapiens) (UniProt Q96KB5); assay: Inhibition of PBK at 10 uM; procedure, shortened: as §4
T1 sequence (whole entry): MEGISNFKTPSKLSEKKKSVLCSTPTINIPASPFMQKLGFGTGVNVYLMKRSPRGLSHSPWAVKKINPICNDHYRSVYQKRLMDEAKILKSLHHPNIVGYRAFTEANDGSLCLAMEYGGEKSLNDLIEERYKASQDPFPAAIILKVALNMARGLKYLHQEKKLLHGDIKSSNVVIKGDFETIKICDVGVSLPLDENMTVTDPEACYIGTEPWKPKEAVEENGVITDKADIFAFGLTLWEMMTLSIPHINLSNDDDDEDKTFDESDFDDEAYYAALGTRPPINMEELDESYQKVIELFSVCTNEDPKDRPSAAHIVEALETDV

[24] = biological target: Ribosomal protein S6 kinase alpha-5 (Homo sapiens) (UniProt O75582); assay: Inhibition of MSK1 at 10 uM; procedure, shortened: as §4
Chain of Ribosomal protein S6 kinase alpha-5 (Homo sapiens) (O75582 whole entry, looked up): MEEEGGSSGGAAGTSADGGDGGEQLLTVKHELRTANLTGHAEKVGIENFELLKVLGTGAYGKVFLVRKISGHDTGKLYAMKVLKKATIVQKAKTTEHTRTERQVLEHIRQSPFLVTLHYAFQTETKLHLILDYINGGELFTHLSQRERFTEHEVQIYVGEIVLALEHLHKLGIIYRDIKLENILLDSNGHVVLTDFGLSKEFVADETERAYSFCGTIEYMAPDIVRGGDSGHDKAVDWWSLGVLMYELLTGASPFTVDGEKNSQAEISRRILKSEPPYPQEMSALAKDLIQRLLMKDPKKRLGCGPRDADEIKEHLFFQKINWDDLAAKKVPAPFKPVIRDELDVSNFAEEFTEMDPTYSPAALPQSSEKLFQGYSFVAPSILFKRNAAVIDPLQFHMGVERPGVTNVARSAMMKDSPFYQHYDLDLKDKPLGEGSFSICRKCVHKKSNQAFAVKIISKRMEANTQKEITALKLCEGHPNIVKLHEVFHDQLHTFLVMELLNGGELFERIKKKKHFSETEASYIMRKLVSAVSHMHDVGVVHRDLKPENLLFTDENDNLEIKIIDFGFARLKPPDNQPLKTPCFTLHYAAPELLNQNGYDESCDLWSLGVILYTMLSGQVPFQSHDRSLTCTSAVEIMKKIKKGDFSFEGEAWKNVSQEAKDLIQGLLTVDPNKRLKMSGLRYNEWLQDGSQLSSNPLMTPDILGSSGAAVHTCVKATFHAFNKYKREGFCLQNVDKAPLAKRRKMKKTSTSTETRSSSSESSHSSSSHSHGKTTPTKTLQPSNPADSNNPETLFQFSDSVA

[25] = biological target: MAP kinase-activated protein kinase 2 (Homo sapiens) (UniProt P49137); assay: Inhibition of MAPKAP-K2 at 10 uM; procedure, shortened: as §4
Chain of MAP kinase-activated protein kinase 2 (Homo sapiens) (P49137 whole entry, looked up): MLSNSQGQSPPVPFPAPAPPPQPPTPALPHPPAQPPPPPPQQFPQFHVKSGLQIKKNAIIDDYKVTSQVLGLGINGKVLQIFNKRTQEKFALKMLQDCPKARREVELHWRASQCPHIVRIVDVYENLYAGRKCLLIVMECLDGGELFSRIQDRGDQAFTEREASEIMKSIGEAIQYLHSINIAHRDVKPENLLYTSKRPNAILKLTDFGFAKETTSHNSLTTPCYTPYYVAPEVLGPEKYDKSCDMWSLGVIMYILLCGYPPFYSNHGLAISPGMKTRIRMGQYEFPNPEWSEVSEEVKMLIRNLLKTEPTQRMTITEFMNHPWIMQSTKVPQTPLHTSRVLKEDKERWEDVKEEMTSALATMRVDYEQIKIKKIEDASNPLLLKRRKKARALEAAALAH

[26] = biological target: Protein kinase C alpha type (Homo sapiens) (UniProt P17252); assay: Inhibition of PKCa at 10 uM; procedure, shortened: as §4
[27] = biological target: Rho-associated protein kinase 2 (Homo sapiens) (UniProt O75116); assay: Inhibition of ROCK 2 at 10 uM; procedure, shortened: as §4
Chain of Rho-associated protein kinase 2 (Homo sapiens) (O75116 whole entry, looked up): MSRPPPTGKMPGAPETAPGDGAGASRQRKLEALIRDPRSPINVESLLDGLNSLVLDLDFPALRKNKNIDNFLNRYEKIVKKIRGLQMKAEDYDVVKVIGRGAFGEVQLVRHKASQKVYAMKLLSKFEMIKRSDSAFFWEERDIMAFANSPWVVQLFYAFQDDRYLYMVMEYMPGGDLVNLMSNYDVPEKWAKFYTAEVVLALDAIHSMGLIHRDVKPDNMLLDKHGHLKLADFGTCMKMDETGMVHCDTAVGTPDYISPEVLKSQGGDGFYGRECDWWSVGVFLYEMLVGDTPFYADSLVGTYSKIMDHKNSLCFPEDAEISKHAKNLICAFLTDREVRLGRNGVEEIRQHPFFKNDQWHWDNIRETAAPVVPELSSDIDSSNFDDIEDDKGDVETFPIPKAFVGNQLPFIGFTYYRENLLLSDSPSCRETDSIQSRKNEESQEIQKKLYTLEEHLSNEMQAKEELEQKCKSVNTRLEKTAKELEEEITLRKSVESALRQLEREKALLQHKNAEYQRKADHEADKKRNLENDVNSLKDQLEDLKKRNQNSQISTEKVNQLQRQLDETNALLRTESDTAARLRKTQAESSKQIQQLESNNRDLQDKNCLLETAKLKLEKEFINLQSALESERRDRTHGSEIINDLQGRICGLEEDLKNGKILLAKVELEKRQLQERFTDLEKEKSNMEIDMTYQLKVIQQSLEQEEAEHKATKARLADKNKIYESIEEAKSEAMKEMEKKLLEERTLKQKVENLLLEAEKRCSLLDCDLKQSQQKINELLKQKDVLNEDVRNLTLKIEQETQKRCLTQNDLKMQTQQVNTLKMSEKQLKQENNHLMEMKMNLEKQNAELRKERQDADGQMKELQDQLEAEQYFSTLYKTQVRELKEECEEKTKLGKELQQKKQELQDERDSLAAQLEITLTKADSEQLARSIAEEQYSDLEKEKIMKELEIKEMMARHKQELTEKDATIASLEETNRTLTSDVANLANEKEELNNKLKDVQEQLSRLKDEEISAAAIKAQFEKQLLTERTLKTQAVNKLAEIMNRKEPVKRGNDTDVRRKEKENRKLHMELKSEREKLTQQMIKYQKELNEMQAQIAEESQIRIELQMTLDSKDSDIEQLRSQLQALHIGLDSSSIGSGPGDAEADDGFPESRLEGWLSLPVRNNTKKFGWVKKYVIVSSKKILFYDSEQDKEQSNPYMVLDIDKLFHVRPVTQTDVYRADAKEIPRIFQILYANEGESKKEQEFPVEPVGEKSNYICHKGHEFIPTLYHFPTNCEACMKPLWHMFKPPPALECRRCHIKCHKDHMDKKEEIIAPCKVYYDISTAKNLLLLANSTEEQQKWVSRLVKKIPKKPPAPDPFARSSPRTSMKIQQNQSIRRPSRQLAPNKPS

[28] = biological target: cAMP-dependent protein kinase (PKA) (Homo sapiens) (UniProt P22694+P17612+P22612); assay: Inhibition of PKA at 10 uM; format: protein assay; procedure, shortened: as §4
[29] = biological target: Ribosomal protein S6 kinase alpha-1 (Homo sapiens) (UniProt Q15418); assay: Inhibition of MAPKAP-K1a at 10 uM; procedure, shortened: as §4
[30] = biological target: T2, Serine/threonine-protein kinase Chk1 (Homo sapiens) (UniProt O14757); assay: Inhibition of CHK1 at 10 uM; procedure, shortened: as §4
T2 sequence (whole entry): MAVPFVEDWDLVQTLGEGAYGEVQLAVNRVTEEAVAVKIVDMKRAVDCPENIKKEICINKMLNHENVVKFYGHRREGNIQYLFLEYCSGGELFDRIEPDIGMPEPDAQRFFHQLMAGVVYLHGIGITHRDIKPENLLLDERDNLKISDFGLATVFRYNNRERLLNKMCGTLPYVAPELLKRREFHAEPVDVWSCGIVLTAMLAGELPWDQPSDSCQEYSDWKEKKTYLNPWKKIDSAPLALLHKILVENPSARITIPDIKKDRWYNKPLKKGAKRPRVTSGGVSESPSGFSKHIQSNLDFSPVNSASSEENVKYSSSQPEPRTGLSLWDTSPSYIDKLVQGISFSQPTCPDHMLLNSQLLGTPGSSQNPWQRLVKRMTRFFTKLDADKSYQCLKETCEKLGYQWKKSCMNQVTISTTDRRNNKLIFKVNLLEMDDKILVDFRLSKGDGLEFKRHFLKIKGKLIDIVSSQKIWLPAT

[31] = biological target: Cyclin-dependent kinase 2/cyclin A (Homo sapiens) (UniProt P24941+P20248+P78396); assay: Inhibition of CDK2/cyclin A at 10 uM; format: protein-complex assay; procedure, shortened: as §4
[32] = biological target: T3, MAP kinase-activated protein kinase 5 (Homo sapiens) (UniProt Q8IW41); assay: Inhibition of PRAK at 10 uM; procedure, shortened: as §4
T3 sequence (whole entry): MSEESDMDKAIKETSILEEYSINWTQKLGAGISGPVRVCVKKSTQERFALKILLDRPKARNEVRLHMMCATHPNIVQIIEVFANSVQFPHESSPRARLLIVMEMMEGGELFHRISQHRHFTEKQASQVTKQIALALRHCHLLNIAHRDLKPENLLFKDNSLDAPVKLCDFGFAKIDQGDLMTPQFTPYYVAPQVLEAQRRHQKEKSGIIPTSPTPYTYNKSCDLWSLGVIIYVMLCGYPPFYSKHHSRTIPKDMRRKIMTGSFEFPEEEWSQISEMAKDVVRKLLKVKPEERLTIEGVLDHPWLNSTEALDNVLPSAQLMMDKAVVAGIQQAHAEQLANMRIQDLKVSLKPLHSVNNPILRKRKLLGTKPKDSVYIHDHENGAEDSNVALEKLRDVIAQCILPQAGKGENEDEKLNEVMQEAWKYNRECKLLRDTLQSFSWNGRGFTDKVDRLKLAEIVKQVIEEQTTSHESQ

[33] = biological target: RAC-alpha serine/threonine-protein kinase (Homo sapiens) (UniProt P31749); assay: Inhibition of PKBa at 10 uM; procedure, shortened: as §4
[34] = biological target: AMP-activated protein kinase, AMPK (Homo sapiens) (UniProt P54646+O43741+P54619+Q9UGJ0+Q9Y478+Q13131+Q9UGI9); assay: Inhibition of AMPK at 10 uM; format: protein-complex assay; procedure, shortened: as §4

## Cn1cc(C(N)=O)c(Nc2ccc(Br)cc2F)c(F)c1=O
Rattus norvegicus [1]
  AUC: 2.5 µg·h/mL
Rattus norvegicus [2]
  AUC: 23 µg·h/mL
[3]
  half-life: 1.8 h
HT-29 [4]
  inhibition in vivo at 10 mg/kg: 50%
[5]
  Vd: 0.8 L/kg
[6]
  solubility: 0.026 mg/mL (≈ 72.6 µM)
[7]
  clearance: 0.342 L/h/kg
HT-29 [8]
  inhibition in vivo at 10 mg/kg: > 80%
Malme-3M [9]
  Activity: 7.1 nM
[10]
  CLhep predicted: 0.54 L/h/kg
Malme-3M [11]
  Activity: 48 nM
[12]
  bioavailability: 100%
[13]
  half-life: 11 h

## O=C(NOCCO)c1cnc(Cl)c(Cl)c1Nc1ccc(Br)cc1F
Malme-3M [9]
  Activity: >10000 nM
Malme-3M [11]
  Activity: >5000 nM

## CCONC(=O)c1cn(C)c(=O)c(F)c1Nc1ccc(Br)cc1F
[14]
  inhibition: 12%
[15]
  inhibition: 10%
Rattus norvegicus [1]
  AUC: 24.1 µg·h/mL
[16]
  inhibition: 13%
[17]
  inhibition: 19%
[18]
  inhibition: 21%
[19]
  inhibition: 15%
Rattus norvegicus [2]
  AUC: 138 µg·h/mL
[20]
  inhibition: 9%
[3]
  half-life: 6 h
[21]
  inhibition: 4%
[22]
  inhibition: 7%
[23]
  inhibition: -1%
[24]
  inhibition: 7%
[5]
  Vd: 0.4 L/kg
[7]
  clearance: 0.042 L/h/kg
[25]
  inhibition: 15%
[26]
  inhibition: 6%
[27]
  inhibition: 4%
[28]
  inhibition: 14%
[29]
  inhibition: 6%
[30]
  inhibition: 13%
[31]
  inhibition: 25%
[10]
  CLhep predicted: 0.12 L/h/kg
[32]
  inhibition: 18%
[33]
  inhibition: 6%
[34]
  inhibition: 8%
[12]
  bioavailability: 58%
[13]
  half-life: 12 h

## Cn1cc(C(=O)NO)c(Nc2ccc(Br)cc2F)c(F)c1=O
Malme-3M [9]
  Activity: 18 nM
Malme-3M [11]
  Activity: 860 nM

## Cn1cc(C(=O)O)c(Nc2ccc(Br)cc2F)c(F)c1=O
Malme-3M [9]
  Activity: >10000 nM
Malme-3M [11]
  Activity: >5000 nM

## Cn1cc(C(=O)NCC2CC2)c(Nc2ccc(Br)cc2F)c(F)c1=O
Malme-3M [9]
  Activity: 1206 nM
Malme-3M [11]
  Activity: >5000 nM

## Cn1cc(C(=O)NOCC2CC2)c(Nc2ccc(Br)cc2F)cc1=O
Malme-3M [9]
  Activity: 26 nM
Malme-3M [11]
  Activity: 165 nM

## Cn1cc(C(=O)NOCCO)c(Nc2ccc(Br)cc2F)cc1=O
Malme-3M [9]
  Activity: 73 nM
Malme-3M [11]
  Activity: 460 nM
